ChEMBL document CHEMBL1135664, “Structure-activity relationships of 1-alkyl-5-(3,4-dichlorophenyl)- 5-[2-[(3-substituted)-1-azetidinyl]ethyl]-2-piperidones. 1. Selective antagonists of the neurokinin-2 receptor” (J Med Chem, 2002)

Tests used:
Substance-K receptor = molecular target: T1, Substance-K receptor (Oryctolagus cuniculus, UniProt P79218); test: Functional potency against Tachykinin receptor 2 (NK2) in rabbit pulmonary artery assay; conditions: read-out: pA2 (converted)
T1 sequence (P79218 whole entry): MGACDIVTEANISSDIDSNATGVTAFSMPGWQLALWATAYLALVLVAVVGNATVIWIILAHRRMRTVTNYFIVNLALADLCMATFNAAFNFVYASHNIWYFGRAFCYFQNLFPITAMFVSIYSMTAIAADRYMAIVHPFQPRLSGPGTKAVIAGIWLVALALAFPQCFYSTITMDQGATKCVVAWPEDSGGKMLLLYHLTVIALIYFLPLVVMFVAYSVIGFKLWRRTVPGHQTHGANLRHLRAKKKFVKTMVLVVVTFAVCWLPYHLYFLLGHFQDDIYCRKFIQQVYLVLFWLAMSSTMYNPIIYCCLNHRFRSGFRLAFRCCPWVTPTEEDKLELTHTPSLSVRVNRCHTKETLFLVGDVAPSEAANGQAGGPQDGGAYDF
In short: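 Rabbit pulmonary artery preparation; antagonism of contractions evoked by the selective NK2 agonist [β-ala8]NKA(4–10); result expressed as pA2. Each determination n ≥ 2, every experiment run in triplicate.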

Homo sapiens = species on record: Homo sapiens; test: In vitro microsomal stability in human liver microsomes (HLM); type: functional

Compound	Kb (Substance-K receptor) [nM]	half-life (Homo sapiens) [min]
CC(=O)NC1(c2ccccc2)CCN(C2CN(CCC3(c4ccc(Cl)c(Cl)c4)CCC(=O)N(CC4CC4)C3)C2)CC1 (stereo not drawn)	3.16	–
O=C1CCC(CCN2CC(N3CCSCC3)C2)(c2ccc(Cl)c(Cl)c2)CN1Cc1ccccc1 (stereo not drawn)	1	–
O=C1CC[C@](CCN2CC(N3CCOCC3)C2)(c2ccc(Cl)c(Cl)c2)CN1CC1CCCCC1	–	14
O=C1CCC(CCN2CC(N3CCOCC3)C2)(c2ccc(Cl)c(Cl)c2)CN1 (stereo not drawn)	> 10000	–
O=C1CCC(CCN2CC(N3C4CCC3CC(O)C4)C2)(c2ccc(Cl)c(Cl)c2)CN1Cc1ccccc1 (stereo not drawn)	0.631	–
Cc1cccc(CN2CC(CCN3CC(N4CCOCC4)C3)(c3ccc(Cl)c(Cl)c3)CCC2=O)c1 (stereo not drawn)	2.51	–
O=C1CCC(CCN2CC(N3CCOCC3)C2)(c2ccc(Cl)c(Cl)c2)CN1C1CCCCC1 (stereo not drawn)	0.126	< 10
O=C1CCC(CCN2CC(N3CC[S+]([O-])CC3)C2)(c2ccc(Cl)c(Cl)c2)CN1Cc1ccccc1 (stereo not drawn)	0.631	–
CN(CC(CCN1CCC(O)(c2ccccc2)CC1)c1ccc(Cl)c(Cl)c1)C(=O)c1ccccc1 (stereo not drawn)	0.316	< 10
O=C1CCC(CCN2CC(N3CCC(O)C3)C2)(c2ccc(Cl)c(Cl)c2)CN1Cc1ccccc1 (stereo not drawn)	2	–
O=C1CCC(CCN2CCC(O)(c3ccccc3)CC2)(c2ccc(Cl)c(Cl)c2)CN1Cc1ccccc1 (stereo not drawn)	1.26	30
CS(=O)(=O)N1CCN(C2CN(CCC3(c4ccc(Cl)c(Cl)c4)CCC(=O)N(Cc4ccccc4)C3)C2)CC1 (stereo not drawn)	0.631	–
O=C1CCC(CCN2CC(N3CCOCC3)C2)(c2ccc(Cl)c(Cl)c2)CN1Cc1ccccc1 (stereo not drawn)	0.501	70
Cc1ccccc1CN1CC(CCN2CC(N3CCOCC3)C2)(c2ccc(Cl)c(Cl)c2)CCC1=O (stereo not drawn)	0.501	–
O=C1CCC(CCN2CC(N3CCS(=O)(=O)CC3)C2)(c2ccc(Cl)c(Cl)c2)CN1Cc1ccccc1 (stereo not drawn)	1.26	–
O=C1CCC(CCN2CC(N3CCOCC3)C2)(c2ccc(Cl)c(Cl)c2)CN1Cc1ccc(F)cc1 (stereo not drawn)	20	–
CN(CCO)C1CN(CCC2(c3ccc(Cl)c(Cl)c3)CCC(=O)N(Cc3ccccc3)C2)C1 (stereo not drawn)	3.16	–
O=C1CCC(CCN2CC(N3CCOCC3=O)C2)(c2ccc(Cl)c(Cl)c2)CN1Cc1ccccc1 (stereo not drawn)	2.51	–
O=C1CCC(CCN2CC(N3CCCOCC3)C2)(c2ccc(Cl)c(Cl)c2)CN1Cc1ccccc1 (stereo not drawn)	2	–
O=C1CCC(CCN2CC(N3CCNCC3)C2)(c2ccc(Cl)c(Cl)c2)CN1Cc1ccccc1 (stereo not drawn)	5.01	–
CN1CCN(C2CN(CCC3(c4ccc(Cl)c(Cl)c4)CCC(=O)N(Cc4ccccc4)C3)C2)CC1 (stereo not drawn)	15.8	–
CC(=O)N1CCN(C2CN(CCC3(c4ccc(Cl)c(Cl)c4)CCC(=O)N(Cc4ccccc4)C3)C2)CC1 (stereo not drawn)	1.58	–
O=C1CCC(CCN2CC(N3CCOCC3)C2)(c2ccc(Cl)c(Cl)c2)CN1Cc1ccncc1 (stereo not drawn)	100	–
O=C1CCC(CCN2CC(N3CCCC(O)C3)C2)(c2ccc(Cl)c(Cl)c2)CN1Cc1ccccc1 (stereo not drawn)	2	–
Cc1ccc(CN2CC(CCN3CC(N4CCOCC4)C3)(c3ccc(Cl)c(Cl)c3)CCC2=O)cc1 (stereo not drawn)	6.31	–
O=C1CCC(CCN2CC(N3CCC(O)CC3)C2)(c2ccc(Cl)c(Cl)c2)CN1Cc1ccccc1 (stereo not drawn)	0.0794	–
O=C1CCC(CCN2CC(N3CCOC(c4ccccc4)C3)C2)(c2ccc(Cl)c(Cl)c2)CN1Cc1ccccc1 (stereo not drawn)	10	–

More lines, main results first:

Kb (Substance-K receptor) [nM]	Compound	half-life (Homo sapiens) [min]
1.26	O=C1CCC(CCN2CC(N3CCOCC3)C2)(c2ccc(Cl)c(Cl)c2)CN1CC1CCCCC1 (stereo not drawn)	70
1.58	O=C1CCC(CCN2CC(N3CCC(O)CC3)C2)(c2ccc(Cl)c(Cl)c2)CN1CC1CC1 (stereo not drawn)	–
15.8	CC(=O)NC1CCN(C2CN(CCC3(c4ccc(Cl)c(Cl)c4)CCC(=O)N(CC4CC4)C3)C2)CC1 (stereo not drawn)	–
2	NC1CCN(C2CN(CCC3(c4ccc(Cl)c(Cl)c4)CCC(=O)N(CC4CC4)C3)C2)CC1 (stereo not drawn)	30
3.16	CNS(=O)(=O)N1CCN(C2CN(CCC3(c4ccc(Cl)c(Cl)c4)CCC(=O)N(CC4CC4)C3)C2)CC1 (stereo not drawn)	–
6.31	CCOC1CCN(C2CN(CCC3(c4ccc(Cl)c(Cl)c4)CCC(=O)N(CC4CC4)C3)C2)CC1 (stereo not drawn)	–
1.26	NS(=O)(=O)N1CCN(C2CN(CCC3(c4ccc(Cl)c(Cl)c4)CCC(=O)N(CC4CC4)C3)C2)CC1 (stereo not drawn)	> 120
1.26	O=C1CCN(C2CN(CCC3(c4ccc(Cl)c(Cl)c4)CCC(=O)N(CC4CC4)C3)C2)CC1 (stereo not drawn)	–
10	CS(=O)(=O)NC1CCN(C2CN(CCC3(c4ccc(Cl)c(Cl)c4)CCC(=O)N(CC4CC4)C3)C2)CC1 (stereo not drawn)	–
7.94	O=C1CCC(CCN2CC(N3CCOCC3)C2)(c2ccc(Cl)c(Cl)c2)CN1CC1CC1 (stereo not drawn)	120
12.6	O=C1CCC(CCN2CC(N3CCNCC3)C2)(c2ccc(Cl)c(Cl)c2)CN1CC1CC1 (stereo not drawn)	–
5.01	NC(=O)N1CCN(C2CN(CCC3(c4ccc(Cl)c(Cl)c4)CCC(=O)N(CC4CC4)C3)C2)CC1 (stereo not drawn)	–
631	O=C1CC[C@@](CCN2CC(N3CCOCC3)C2)(c2ccc(Cl)c(Cl)c2)CN1CC1CCCCC1	84
10	CN(C)S(=O)(=O)N1CCN(C2CN(CCC3(c4ccc(Cl)c(Cl)c4)CCC(=O)N(CC4CC4)C3)C2)CC1 (stereo not drawn)	–
0.398	O=C(O)C1CCN(C2CN(CCC3(c4ccc(Cl)c(Cl)c4)CCC(=O)N(CC4CC4)C3)C2)CC1 (stereo not drawn)	–
3.16	CS(=O)(=O)N1CCN(C2CN(CCC3(c4ccc(Cl)c(Cl)c4)CCC(=O)N(CC4CC4)C3)C2)CC1 (stereo not drawn)	< 10
